Results on 4 compounds are retold here after ChEMBL document CHEMBL1131093, “ATP-Citrate lyase as a target for hypolipidemic intervention. 2. Synthesis and evaluation of (3R,5S)-omega-substituted-3-carboxy-3, 5-dihydroxyalkanoic acids and their gamma-lactone prodrugs as inhibitors of the enzyme in vitro and in vivo” (J Med Chem, 1998).

In test [1] the test system is HepG2. Kind of test: Inhibition of ATP levels in HepG2 cells was measured at 10 uM concentration. It is filed as functional, Homo sapiens. Details: scale not given: the % may be the effect or the level left. The method in brief:
(§1)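 Compounds were applied to HepG2 cells as their γ-lactone prodrugs. De novo cholesterol synthesis, fatty acid synthesis and cellular ATP levels were each expressed as % of control. Significance was marked at p < 0.001.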

Test [2] concerns HepG2. Kind of test: Inhibition of ATP levels in HepG2 cells was measured at 1 uM concentration. It is filed as functional, Homo sapiens. Details: scale not given: the % may be the effect or the level left. The method in brief:
as §1

Test [3] has as its system HepG2. Description: Inhibition of cholesterol synthesis in HepG2 cells was measured at 10 uM concentration. Type of test: functional, Homo sapiens. More on the design: scale not given: the % may be the effect or the level left. The method in brief: as §1
The subject of test [4] is HepG2. Description: Inhibition of ATP levels in HepG2 cells was measured at 3 uM concentration. Type of test: functional, Homo sapiens. More on the design: scale not given: the % may be the effect or the level left. The essentials: as §1
Test [5] has as its system HepG2. Kind of test: (§2) Inhibition of fatty acid synthesis in HepG2 cells was measured at 10 uM concentration. It is filed as functional, Homo sapiens. Details: scale not given: the % may be the effect or the level left. The essentials: as §1
The subject of test [6] is HepG2. Description: Inhibition of cholesterol synthesis in HepG2 cells was measured at 3 uM concentration. It is filed as functional, Homo sapiens. Details: scale not given: the % may be the effect or the level left. The method in brief: as §1
Test [7] has as its system HepG2. Kind of test: Inhibition of fatty acid synthesis in HepG2 cells was measured at 3 uM concentration. Type of test: functional, Homo sapiens. Details: scale not given: the % may be the effect or the level left. The essentials:
as §1

For test [8], the system named is HepG2. Description: Inhibition of ATP levels in HepG2 cells was measured at 28.2 uM concentration. It is filed as functional, Homo sapiens. Details: scale not given: the % may be the effect or the level left.
Test [9] has as its system Rattus norvegicus. Kind of test: % Reduction of plasma triglyceride in the rat was measured at dose 75 mg/kg/d. Type of test: functional. The method in brief: (§3)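 Male Sprague-Dawley rats were kept on a reverse 12 h light/12 h dark cycle with free access to RM1 powdered diet and water. Compound was given orally by gavage as two doses 24 h apart. Blood was drawn mid dark cycle, 4 h after the second dose, into EDTA. Plasma was separated at 1500g for 15 min. Triglyceride was measured enzymatically (GPO-PAP) and reported as % reduction from control.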

The test system of test [10] is Rattus norvegicus. Kind of test: % Reduction of plasma triglyceride in the rat was measured at dose 37.5 mg/kg/d. Type of test: functional. The method in brief: as §3
The target in another test is T1, ATP-citrate synthase (Rattus norvegicus, UniProt P16638).
T1 sequence (P16638 whole entry): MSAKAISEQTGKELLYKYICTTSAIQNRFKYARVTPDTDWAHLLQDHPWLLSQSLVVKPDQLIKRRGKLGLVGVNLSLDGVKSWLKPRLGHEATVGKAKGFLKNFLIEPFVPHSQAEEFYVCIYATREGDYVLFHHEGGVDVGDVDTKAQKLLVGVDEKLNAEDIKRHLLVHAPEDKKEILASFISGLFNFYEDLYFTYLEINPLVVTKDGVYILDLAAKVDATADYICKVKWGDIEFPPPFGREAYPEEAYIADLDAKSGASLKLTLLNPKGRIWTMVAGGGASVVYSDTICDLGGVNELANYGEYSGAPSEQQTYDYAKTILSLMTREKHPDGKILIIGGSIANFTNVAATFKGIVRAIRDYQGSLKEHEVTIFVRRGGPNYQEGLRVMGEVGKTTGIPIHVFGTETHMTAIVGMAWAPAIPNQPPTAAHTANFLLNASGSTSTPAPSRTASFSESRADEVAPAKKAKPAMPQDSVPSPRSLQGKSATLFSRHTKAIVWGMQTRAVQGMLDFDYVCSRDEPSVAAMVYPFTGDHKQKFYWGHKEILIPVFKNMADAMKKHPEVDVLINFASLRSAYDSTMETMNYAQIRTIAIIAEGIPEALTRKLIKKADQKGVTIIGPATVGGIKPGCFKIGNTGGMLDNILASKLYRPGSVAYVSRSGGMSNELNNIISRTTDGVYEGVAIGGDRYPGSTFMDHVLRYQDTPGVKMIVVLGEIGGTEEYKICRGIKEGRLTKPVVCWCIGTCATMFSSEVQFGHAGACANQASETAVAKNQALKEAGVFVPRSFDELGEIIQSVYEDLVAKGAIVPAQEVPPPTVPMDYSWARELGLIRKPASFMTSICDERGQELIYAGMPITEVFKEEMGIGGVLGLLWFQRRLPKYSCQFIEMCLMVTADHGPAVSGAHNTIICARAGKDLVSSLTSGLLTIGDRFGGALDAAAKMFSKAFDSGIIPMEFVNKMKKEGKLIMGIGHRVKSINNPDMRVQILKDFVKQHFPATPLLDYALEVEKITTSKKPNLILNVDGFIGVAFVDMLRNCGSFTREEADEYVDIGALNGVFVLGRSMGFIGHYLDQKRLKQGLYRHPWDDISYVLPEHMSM
Description: Inhibitory activity was tested against ATP-Citrate Lyase (ACL) enzyme in rat.

Test [11] relates to HepG2. Described as §2. Type of test: functional, Homo sapiens. More on the design: scale not given: the % may be the effect or the level left. The method in brief: as §1
This is another data set of the same source.

The test system of test [12] is HepG2. Kind of test: Inhibition of ATP levels in HepG2 cells was measured at 30 uM concentration. Type of test: functional, Homo sapiens. More on the design: scale not given: the % may be the effect or the level left. The essentials:
as §1

Values joined by “and” are separate entries in the source; they are usually repeats but may differ in a detail not shown here. Equal values may be shown once.

For `O=C(O)[C@H](O)[C@@]1(O)C[C@@H](CCCCCCc2ccc(Cl)cc2Cl)OC1=O`, the Control in the test on HepG2 [1] is listed as 106%; in the test with HepG2 [2], 103%; in the test on HepG2 [3] it was 86%; with HepG2 [4], 100%; in the test with HepG2 [5], 76%; in the test on HepG2 [6], 69%. In the test on HepG2 [7], the Control was determined as 74%.
Regarding `Cc1cn(-c2cc(Cl)ccc2CCCCCC[C@@H]2C[C@](O)(CC(=O)O)C(=O)O2)cc1C`, the Control in the test with HepG2 [8] is 96%; in the test with HepG2 [1], 96% and 101%; with HepG2 [3], 82%; in the test with HepG2 [4], 98%; in the test on HepG2 [5], 75% and 89%; in the test with HepG2 [6], 104%. The compound further displayed a Control in the test on HepG2 [7] of 102%. Further, the Reduction is listed as 20% in the test with Rattus norvegicus [9] and 10% in the test on Rattus norvegicus [10].
`N[C@H](C(=O)O)[C@@](O)(CC(=O)O)C(=O)O`: the Ki at ATP-citrate synthase amounted to 11 µM.
In the case of `O=C(O)C[C@@]1(O)C[C@@H](CCCCCCc2ccc(Cl)cc2-c2ccccc2)OC1=O`, the Control with HepG2 [1] was 96% and 100%; in the test on HepG2 [3], 65% and 60%; with HepG2 [4], 98%; in the test on HepG2 [5], 75%; with HepG2 [11] it was 88%; in the test with HepG2 [6] it was 101%. In addition, the Control in the test on HepG2 [12] amounted to 95%; in the test on HepG2 [7], 108%.

In general, Ki refers to a dissociation constant, usually derived from enzyme kinetics or from competition with a known ligand.
